Tests used:
[1] = molecular target: Sodium-dependent dopamine transporter (Rattus norvegicus, UniProt P23977)
[2] = molecular target: Sodium-dependent dopamine transporter (Rattus norvegicus) (UniProt P23977); assay: Binding affinity to Dopamine transporter (DAT) using [3H]WIN-35428 at 1 uM
Method in brief: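 Rat striatal membranes (male Sprague-Dawley, 200-225 g) in modified Krebs-HEPES buffer, pH 7.4. Each tube held 2.5 mg tissue (original wet weight) and 1.5 nM [3H]WIN 35,428. Membranes were preincubated 5 min with or without 1 μM test compound, in triplicate, then incubated 60 min on ice. Nonspecific binding was taken with 0.1 mM cocaine·HCl. Filtration through BSA-presoaked GF/B filters, scintillation counting.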

Sequence of Sodium-dependent dopamine transporter (Rattus norvegicus) (P23977 whole entry): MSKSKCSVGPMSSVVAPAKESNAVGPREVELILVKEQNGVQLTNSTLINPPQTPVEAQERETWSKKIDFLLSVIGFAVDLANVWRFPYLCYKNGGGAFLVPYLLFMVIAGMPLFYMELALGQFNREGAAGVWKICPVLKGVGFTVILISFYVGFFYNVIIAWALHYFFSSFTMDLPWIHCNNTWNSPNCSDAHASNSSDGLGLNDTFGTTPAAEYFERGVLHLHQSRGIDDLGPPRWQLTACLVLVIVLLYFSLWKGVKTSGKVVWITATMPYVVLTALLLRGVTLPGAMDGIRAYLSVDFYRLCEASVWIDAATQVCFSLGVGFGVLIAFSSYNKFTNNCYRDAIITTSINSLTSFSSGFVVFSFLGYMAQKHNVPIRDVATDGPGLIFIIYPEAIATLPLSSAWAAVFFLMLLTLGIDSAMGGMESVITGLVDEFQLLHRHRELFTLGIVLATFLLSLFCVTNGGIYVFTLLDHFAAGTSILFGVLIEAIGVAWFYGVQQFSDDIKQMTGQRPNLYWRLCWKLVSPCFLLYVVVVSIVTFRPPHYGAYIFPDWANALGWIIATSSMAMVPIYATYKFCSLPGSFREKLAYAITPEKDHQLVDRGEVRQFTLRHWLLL
Sequence of Sodium-dependent dopamine transporter (P23977 whole entry): as above

Structure (SMILES)	Ki [1] [nM]	Specific binding [2] [%]
COC(=O)/C=C/CC[C@@H]1C2CCC(C[C@@H]1c1ccccc1)N2C (stereo not given in full)	20	
CC(C)OC(=O)[C@@H]1C2CC[C@H](C[C@@H]1c1ccc(I)cc1)N2C	3.98	
COC(=O)C[C@@H]1C2C[C@H](Cc3ccccc3)C(C[C@@H]1Cc1ccccc1)N2C (stereo not given in full)	3090	
CN1[C@@H]2CC[C@H]1C[C@@H](OC(c1ccccc1)c1cccc(C(F)(F)F)c1)C2 (stereo not given in full)	191	
COC(=O)[C@@H]1C2CC[C@H](C[C@@H]1c1ccc(C)cc1)N2C	5.01	
CN1C2CCC1[C@@H](CCC(=O)c1ccccc1)[C@@H](c1ccccc1)C2 (stereo not given in full)	28.2	
CC[C@H]1CC2[C@@H](CC(=O)OC)[C@@H](Cc3ccccc3)CC1N2C (stereo not given in full)	309	
COc1cc(NCCN(CC(C)C)CC(C)C)c2ncccc2c1		81.6
c1ccc(C(CN2CCCCC2)OCc2cccs2)cc1 (stereo not given)		42.1
CN1C2CCC1[C@@H](CCCO)[C@@H](c1ccccc1)C2 (stereo not given in full)	11	
CC(=O)[C@@H]1C2CCC(C[C@@H]1OC(=O)c1ccccc1)N2C (stereo not given in full)	191	
O=C1c2ccccc2CC1CN1CCCCC1 (stereo not given)		89.9
CCOC(=O)N1CCN(Cc2c[nH]c3ccccc23)CC1		88.5
O=C1N2CCNc3ccccc3C(c3ccccc3)N1CC2 (stereo not given)		55.8
COC(=O)C1C2CC[C@H](C[C@@H]1c1ccc(Cl)cc1)N2C (stereo not given in full)	2	
CN1[C@@H]2CC[C@H]1C[C@@H](OC(c1ccccc1)c1ccc(Cl)c(Cl)c1)C2 (stereo not given in full)	21.4	
COc1ccc2c(c1)CN(C)CC2c1ccc(Cl)c(Cl)c1 (stereo not given) [DICLOFENSINE]	7.08	
NC12CCC(c3ccccc3)(CC1)CC2	83.2	
CC(CN1CCCC1)OC(=O)C(c1ccccc1)C1C=CCC1 (stereo not given)		49.7
CCCN1CCCC(c2ccc(O)cc2)C1 (stereo not given)	562	
C[C@@H]1CN(CCCn2c3ccccc3c3ccccc32)C[C@H](C)N1 [RIMCAZOLE]	105	
CCC[C@H]1CC2[C@@H](CC(=O)OC)[C@@H](Cc3ccccc3)CC1N2C (stereo not given in full)	4170	
CN1C2CCC1[C@@H](CCCc1ccccc1)[C@@H](c1ccccc1)C2 (stereo not given in full)	16.2	

Structure (SMILES)	Ki [1] [nM]	Specific binding [2] [%]
COc1ccc(C(O[C@H]2C[C@H]3CC[C@@H](C2)N3C)c2ccccc2)cc1 (stereo not given in full)	79.4	
Clc1ccc(C2NCCNCc3ccccc32)cc1 (stereo not given)		54.3
COC(=O)[C@@H]1C2CC[C@H](C[C@@H]1c1ccc(I)cc1)N2C	2.09	
COC(=O)CCCC[C@@H]1C2CCC(C[C@@H]1c1ccccc1)N2C (stereo not given in full)	30.2	
CC(C(OC(=O)C1c2ccccc2-c2ccccc21)c1ccccc1)N(C)C (stereo not given)		19
COc1ccccc1OC(CCN)c1ccccc1 (stereo not given)	562	
COC(=O)/C=C/[C@@H]1C2CCC(C[C@@H]1c1ccccc1)N2C (stereo not given in full)	21.9	
O=C(OCCN1CCOCC1)C1(c2ccccc2)CCCCC1	5370	
COC(=O)[C@@H]1C2CC[C@H](C[C@@H]1c1ccccc1)N2C	87.1	
CCCC[C@H]1CC2[C@@H](CC(=O)OC)[C@@H](Cc3ccccc3)CC1N2C (stereo not given in full)	8510	
c1ccc2c(CN3CCOCC3)c[nH]c2c1		88.1
CCCCN(CCCC)CCC(=O)c1cc(-c2ccccc2)oc1-c1ccccc1		93.4
CN1C2CCC1[C@@H](/C=C/CO)[C@@H](c1ccccc1)C2 (stereo not given in full)	16.2	
CN1[C@@H]2CC[C@H]1C[C@@H](OC(c1ccccc1)c1ccccc1N)C2 (stereo not given in full) [AMINOBENZTROPINE]	1860	
c1ccc2sc(C3(N4CCCCC4)CCCCC3)cc2c1	10	
CC(NC(C)(C)C)C(=O)c1cccc(Cl)c1 (stereo not given) [BUPROPION]	372	
CN1CCC(OC(c2ccccc2)c2ccc(Cl)cc2)C1 (stereo not given)		8.43
COC(=O)C[C@@H]1C2C[C@H](C)C(C[C@@H]1Cc1ccccc1)N2C (stereo not given in full)	214	
COC(=O)CC[C@@H]1C2CCC(C[C@@H]1c1ccccc1)N2C (stereo not given in full)	22.9	
CCC(=O)[C@@H]1C2CCC(C[C@@H]1OC(=O)c1ccccc1)N2C (stereo not given in full)	309	
CN(C)C/C=C(\c1cccnc1)c1cccc(Br)c1	11200	
COC(=O)CC(c1ccccc1)C1CCCCN1 (stereo not given)	186	

Source: ChEMBL document CHEMBL1132952, “2D QSAR modeling and preliminary database searching for dopamine transporter inhibitors using genetic algorithm variable selection of Molconn Z descriptors” (J Med Chem, 2000)
